Measurements as given in ChEMBL document CHEMBL4513216, “Probing the Open Global Health Chemical Diversity Library for Multistage-Active Starting Points for Next-Generation Antimalarials” (ACS Infect Dis, 2020).

Assay: Toxicity liver stage against HepG2, at 10uM
Type: cell-based
Set-up: test concentration 10 uM, cell line HepG2-A16-CD81EGFP
Settings: human, HepG2-A16-CD81EGFP cells; read-out: INHIBITION
Outline: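 Uninfected HepG2-A16-CD81EGFP cells, 3 × 10^3 per well, 1536-well, plated on prespotted compound at 10 μM final, parasite-free screening media added to match infected plates; puromycin 10 μM positive, DMSO 0.5% negative; run in parallel with 48 h PbLuc assay at 37 °C, 5% CO2; viability by CellTiter-Glo luminescence, normalized to controls.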

Structure (SMILES)	cytotoxicity at 10 µM
CC(C)Oc1cccc(C(=O)C2CCCN(C(=O)c3ccoc3)C2)c1 (configuration not stated)	1.43%
C=C(C)CSc1nnc(CCNC(=O)OC(C)(C)C)o1	8.94%
CCCC(=O)N(CCN1CCOCC1)c1nc2c(OC)ccc(C)c2s1	-5.02%
O=C(Nc1ccc2c(c1)OCCO2)N1CCCC1c1ccco1 (configuration not stated)	8.2%
COCCn1ccc2cc(C(=O)N3CCN(S(C)(=O)=O)CC3)ccc21	-6.63%
Cc1ccc(S(=O)(=O)NCC2(O)CCOc3ccccc32)s1 (configuration not stated)	5.33%
N#Cc1ccc(OC2CCN(C(=O)c3ccc(Br)o3)CC2)nc1	11.2%
COCCc1noc(C2CCN(C(=O)Nc3cccs3)CC2)n1	-10.6%
CN(C)c1ccc2c(c1)CN(C(=O)c1ccco1)C2c1cnco1 (configuration not stated)	31.9%
Cn1c2c(c(=O)n1C)CN(C(=O)c1ccsc1)CCC2	5.04%
Cc1ccccc1OCC(=O)N1CC[C@]2(C[C@@H](OCC3CC3)CO2)C1	3.1%
CC(C)C(NC(=O)Cn1nc2c(cc1=O)CCCC2)C(=O)O (configuration not stated)	7.63%
Cc1cccc(Cn2cc(Br)c(NS(C)(=O)=O)n2)c1	-0.08%
O=C1N[C@H]2OCCC[C@H]2[C@H](c2ccccc2C(=O)O)N1	2.62%
COCCC(=O)N1CCC2(CC1)CN(S(C)(=O)=O)Cc1ccccc1O2	3.73%
O=C(c1cccnc1)N1CCCC1c1cc[nH]n1 (configuration not stated)	-26.5%
O=C(CCn1c(C(F)F)cc2cccnc21)NC1CCCC1	-40.5%
Cn1nccc1C(=O)N1Cc2cc(Cl)ccc2OC2(CCOCC2)C1	19.7%
O=C(Cc1ccsc1)N1CCC(c2noc(-c3ccncc3)n2)CC1	-22.1%
NC(=O)CN1CCCC(CCCc2ccccn2)(C(N)=O)C1 (configuration not stated)	-23.5%
c1cnc(Nc2cncc(C3CCCN(c4ncccn4)C3)n2)nc1 (configuration not stated)	-2.44%
O=C(Cc1ccsc1)N1CCC(c2n[nH]c3nccnc23)CC1	-10.6%
COc1ccccc1CC(C)N(C)CCS(C)(=O)=O (configuration not stated)	7.57%

Structure (SMILES)	cytotoxicity at 10 µM
CC(NCCCn1ccnc1)c1ccc(N2CCCS2(=O)=O)cc1 (configuration not stated)	-7.49%
CCn1cc(S(=O)(=O)NCc2ccnc(-n3ccnc3)c2)cn1	-1.78%
Cc1cnn(CCNCC(=O)N2CCN(c3ccccn3)CC2)c1	1.22%
CNC(=O)CCN(C)CC1(c2ccc(Br)cc2)CC1	-12.5%
NC(=O)CSCCC(=O)NCC1CC1	6.2%
Cc1cnn(Cc2ccc(NC(=O)N3CCCCC3CO)cc2)c1 (configuration not stated)	56.1%
CNS(=O)(=O)c1ccc(CNC(=O)Nc2ccccn2)s1	-9.11%
Cc1c(CS(C)(=O)=O)cccc1NCC1CCCCC1	-8.98%
CCNC(=O)CCC(=O)NC(C)Cc1ccccc1Br (configuration not stated)	-4.99%
Cc1cc(C)c(CNC(=O)N2CCC(N3CCCCC3)CC2)c(=O)[nH]1	7.53%
Cc1cc(C(=O)N2CC(=O)Nc3cnccc32)c(Cl)cc1F	3.07%
CC(Nc1ccc(N2C(=O)CCCC2=O)cc1)c1ccc(C#N)cc1 (configuration not stated)	8.71%
CCOCC(=O)Nc1ncc(I)cc1C	-4.76%
Cc1ccc(NC2CCN(C(=O)CCCc3ccccn3)CC2)cc1	13.3%
Cc1ccc(C)c(S(=O)(=O)NCCC(=O)NCc2ccoc2)c1	-11.5%
Cc1ccc(C(=O)Nc2ccn(CCC(N)=O)n2)cc1	2.42%
N#Cc1cccc(CN2C(=O)c3ccccc3CS2(=O)=O)c1	-2.14%
Cn1cnnc1CCNC(=O)c1ccccc1OC1CCC1	-2.94%
Cc1nc(NC(=O)c2nn(-c3ccc(F)cc3C)cc2O)n[nH]1	-7.3%
N#Cc1nccnc1NCCC1CCN(CC(F)(F)F)CC1	1.6%
CC(C)OCCS(=O)(=O)c1ccccc1C#N	8.24%
O=C(c1ccc2[nH]cnc2c1)N1CCCC1Cn1cccn1 (configuration not stated)	-10%
CN(C)CCn1ccc2ccc(NC(=O)c3ccncc3F)cc21	-1.53%

Structure (SMILES)	cytotoxicity at 10 µM
CC(C)OCCN1CCN(C(=O)c2cc(-n3cccn3)ccn2)CC1	-0.158%
Cc1nc(-c2ccccc2)ccc1C(=O)N1CCn2c(C)nnc2C1	4.01%
Cc1ccc(C(F)(F)F)cc1NCC(=O)Nc1c(C)nn(C)c1C	-1.86%
CC(C)c1cnc(CN2C(=O)CC3(CCSC3)C2=O)o1 (configuration not stated)	17.2%
CC(C)(C)c1cnc(CN2C(=O)CC3(CCSC3)C2=O)o1 (configuration not stated)	7.28%
Cc1nnc(CN(Cc2ccccc2Cl)C2CCCC2)o1	0.256%
Cn1cc(CC(CNC(=O)Nc2cccc(Cl)c2)C(N)=O)cn1 (configuration not stated)	-15.5%
Cc1cccc2c1OCCCC2NCc1nccn1Cc1ccccc1 (configuration not stated)	1.38%
CN(C)c1ccc(CNCc2ccc(N3CCOCC3)cc2)cn1	7.17%
CNC(=O)NC(=O)CN(Cc1ccc(C#N)cc1)Cc1cccc(F)c1	5.51%
O=C(Nc1ccc(-n2cccn2)c(F)c1)C1CCN(C(=O)C2CC2)CC1	1.48%
Cn1nnnc1SCCC(=O)NCC1Cc2ccccc2O1 (configuration not stated)	9.35%
Cc1ccc(CCCC(=O)N2CCC(CS(N)(=O)=O)CC2)s1	15.6%
COc1cccc(COCC(=O)NC(C)c2nnc3n2CCC3)c1 (configuration not stated)	-3.36%
Cn1ncnc1NCc1ccc(Cl)cc1	-4.43%
Cc1nncn1CCNC(=O)C(C)(C)c1cccc(C(F)(F)F)c1	8.63%
CC(CC(=O)Nc1ccc(C(=O)N(C)C)c(Cl)c1)n1cccc1 (configuration not stated)	7.07%
Cc1ccc(C2COCCN2C(=O)c2ccc(N(C)C)cc2)o1 (configuration not stated)	4%
CCc1cc(NCC(O)CN2CCCCC2)n2ncnc2n1 (configuration not stated)	-7.45%
Cc1nc(C)n(CC2CCCN(Cc3nnc(-c4ccco4)o3)C2)n1 (configuration not stated)	-8.33%
O=C(NCc1cc[nH]n1)NC1CCCN(c2ncccn2)C1 (configuration not stated)	-2.26%
CCCNC(=O)c1nc2c(o1)CN(C(C)=O)C2	-70.6%
COc1ccc(N2CCN(Cc3nc(CSC)no3)C(C)C2=O)cc1 (configuration not stated)	3.28%

Structure (SMILES)	cytotoxicity at 10 µM
CNC(=O)CCN1CCC(c2nnc(Cn3cccn3)n2C2CC2)CC1	1.53%
COCC(C)N1CCc2onc(-c3ccc(C(F)(F)F)cc3)c2C1 (configuration not stated)	-6.45%
COCc1ccc(C(=O)N2CCN(CC=C(C)C)[C@@H]3CS(=O)(=O)C[C@@H]32)o1	17.2%
CCc1ccccc1CN1CCC(N2CCCC2=O)CC1	-2.53%
O=C(c1cc2c(s1)CCCCC2)N1CCC(c2ncc[nH]2)CC1	15.7%
CCOC(=O)N[C@H]1C[C@@H](C(=O)NCc2cccc(Cl)c2)N(C)C1	-3.89%
CN(Cc1ccc2c(c1)OCO2)C(=O)c1ccc(C2CCCO2)s1 (configuration not stated)	5.6%
CC[C@H]1CN(C(=O)c2cccc(-n3cnnc3)n2)CC[C@@]1(C)O	3.66%
Cc1cc2cccc(NC(=O)N3CCC(N(C)C)C3)c2o1 (configuration not stated)	1.97%
CCN(Cc1nccn1C)C(=O)c1ccc(NCCc2c[nH]cn2)nc1	-2.5%
O=C(c1cscn1)N1CCC(Cn2cc(-c3ccsc3)nn2)CC1	0.259%
c1ccc(C2CCCN2C2CCSCC2)nc1 (configuration not stated)	9.03%
COc1cccc(OCCNS(C)(=O)=O)c1	13%
O=C(CCC(F)(F)F)N1CCCC(c2ncc[nH]2)C1 (configuration not stated)	2.14%
CC(C)N(C)CC(=O)N1CCCC(c2ccc(C(=O)O)cc2)C1 (configuration not stated)	-6.09%
CSc1cccc(CN(C)C(=O)C2CC(=O)N(CCN(C)C)C2)c1 (configuration not stated)	-16.5%
COc1ccc(S(=O)(=O)NC(=O)COC2CCCC2)cc1	-2.55%
Cc1nc(C)n(CC2CCCN(Cc3ncc(C(C)(C)C)o3)C2)n1 (configuration not stated)	-5.95%
CC(C)c1nccc(N2CCN(CC(=O)N3CCOCC3)CC2)n1	-8.68%
O=C(Nc1cccc(CNCc2ccccn2)c1)C1CCCC1	-7.63%
Cc1n[nH]c(C)c1C1COCCN1C(=O)c1ccc(Cl)o1 (configuration not stated)	-1.01%
c1ncn(CC2CCCN(Cc3nnc(C4CC4)o3)C2)n1 (configuration not stated)	-14.5%
Cc1nn(C)c(C)c1C1COCCN1C(=O)c1n[nH]c2ccccc12 (configuration not stated)	-8.72%

Structure (SMILES)	cytotoxicity at 10 µM
O=C(NCCNc1ncccn1)C1CCN(c2ncccn2)CC1	-7.67%
c1ccc(CNC2CCc3ncnn3C2)nc1 (configuration not stated)	-6.69%
Cc1ncc(CNC(=O)N(C)C2CCN(c3ccccc3)C2=O)s1 (configuration not stated)	-14.7%
CN(C)c1ncccc1CNC(=O)N1CCCC1c1ccsc1 (configuration not stated)	-6.33%
Cc1cnn(C2CCCN(C(=O)Cc3ccc(-n4cccn4)cc3)C2)c1 (configuration not stated)	2.55%
COc1ccc(OC)c(NC(=O)NCC(O)c2ccc(F)c(F)c2)c1 (configuration not stated)	0.746%
Cc1ccc(NC2CCN(C(=O)Cc3ccc(C#N)cc3)CC2)nn1	-6.83%
O=C(c1cc(C2CCCCN2CCO)n[nH]1)N1CCOCC1 (configuration not stated)	-24.5%
Cc1nnc(N2CC[C@H]3C[C@@H](C(=O)N4CCCC4)O[C@H]3C2)s1	-70.6%
Cc1nc(CN2CCC3(CCCN(Cc4cnn(C)c4)C3)C2=O)cs1 (configuration not stated)	-5.74%
COCC1c2c(cnn2CC2CC2)CCN1Cc1cccs1 (configuration not stated)	-6.61%
Cc1cc(CN2CCC3(CC2)CC(Nc2ncccn2)CO3)nn1C (configuration not stated)	-1.84%
c1cnc(NCc2noc3c2CN(CCN2CCCC2)CC3)nc1	-7.36%
CC(=O)N1[C@H](CN(C)C)C[C@@H]2CN(c3ncc(F)cn3)CC[C@@H]21	5.56%
COCc1ncn2c1CN(S(=O)(=O)Cc1ccc(C)cc1)CC2	0.854%
COCCN1CCO[C@@H]2CN(Cc3ccc(C)o3)C[C@@H]2C1	-7.24%
O=C(c1cccnc1)N1C[C@@H](c2ccccc2)[C@@]2(CCNC2=O)C1	-6.23%
Cn1cnc2c1C(COCC1CCOCC1)CN(C1CCOCC1)C2 (configuration not stated)	-4.22%
CCC=C(C)C(=O)NCc1ccc(OC)nc1	-4.13%
O=C(NCC1(COc2cnccn2)C[C@@H](O)[C@@H](O)C1)C1CCOCC1 (some centres not stated)	-2.48%
